The results in this text go back to ChEMBL document CHEMBL5537124, “Unexpected rearrangement of ivermectin in the synthesis of new derivatives with trypanocidal and antiplasmodial activities” (Eur J Med Chem, 2024).

In series [1] the test system is Trypanosoma brucei brucei. Put plainly: Trypanocidal activity against Trypanosoma brucei brucei 221a assessed as parasite growth inhibition measured after 24 hrs by resazurin dye based microplate reader analysis. It is filed as functional. The gist of the method: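 Seeded at 1 × 10^4 mL-1 (T. b. brucei) or 5 × 10^4 mL-1 (HL-60) in Baltz medium with 16.7 % bovine serum and 0.9 % DMSO. Test compounds given as tenfold dilutions from 100 μM to 1 nM. Incubated at 37 °C, 5 % CO2. Resazurin added after 24 h, then a further 48 h. Absorbance read at 570/630 nm. GI50 obtained by linear interpolation; mean ± SD of three independent experiments.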

Series [2] is described as follows: Selectivity index, ratio of GI50 for human HL-60 cells to GI50 for Trypanosoma brucei brucei 221a. The settings on record: HL-60 cells versus Trypanosoma brucei brucei 221a, read-out: RatioGI50. The series is classed as toxicity. In outline:
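Ratio of GI50 for HL-60 to GI50 for T. b. brucei, both from the resazurin growth assay.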

As for `CC[C@H](C)[C@H]1O[C@]2(CC[C@@H]1C)C[C@@H]1C[C@@H](C/C=C(\C)[C@H](NC(=O)c3ccco3)[C@@H](C)/C=C/C=C3\CO[C@@H]4[C@H](O)C(C)=C[C@@H](C(=O)O1)[C@]34O)O2`, the 50% growth inhibitory concentration (GI50) (commonly the concentration at which growth is held to half of that of the control) in series [1] worked out at 10.2 µM. Further, the selectivity ratio in series [2] was determined as 3.1. For the molecule `CC[C@H](C)[C@H]1O[C@]2(CC[C@@H]1C)C[C@@H]1C[C@@H](C/C=C(\C)[C@H](NC(=O)COC)[C@@H](C)/C=C/C=C3\CO[C@@H]4[C@H](O)[C@](C)(O)C=C(C(=O)O1)[C@]34O)O2`, in series [1], the GI50 stood at 18.2 µM. Moreover, the selectivity ratio in series [2] was found to be 1.8. `CC[C@H](C)[C@H]1O[C@]2(CC[C@@H]1C)C[C@@H]1C[C@@H](C/C=C(\C)[C@H](NC(=O)c3ccc(OC)c(OC)c3)[C@@H](C)/C=C/C=C3\CO[C@@H]4[C@H](O)[C@](C)(O)C=C(C(=O)O1)[C@]34O)O2`: in series [1], the concentration for 50% growth inhibition (GI50) stood at 5 µM. The selectivity ratio in series [2] came out at 6.4. In the case of `CC[C@H](C)[C@H]1O[C@]2(CC[C@@H]1C)C[C@@H]1C[C@@H](C/C=C(\C)[C@H](NC(=O)COC)[C@@H](C)/C=C/C=C3\CO[C@@H]4[C@H](O)C(C)=C[C@@H](C(=O)O1)[C@]34O)O2`, the concentration for 50% growth inhibition (GI50) in series [1] came to 14.4 µM. Also, the selectivity ratio in series [2] was 2.3. With `Cc1ccc(C(=O)Nc2ccc(S(=O)(=O)O)c3cc(S(=O)(=O)O)cc(S(=O)(=O)O)c23)cc1NC(=O)c1cccc(NC(=O)Nc2cccc(C(=O)Nc3cc(C(=O)Nc4ccc(S(=O)(=O)O)c5cc(S(=O)(=O)O)cc(S(=O)(=O)O)c45)ccc3C)c2)c1` [SURAMIN], the 50% growth inhibitory concentration (GI50) in series [1] amounted to 0.036 µM. Also, the selectivity ratio in series [2] is more than 2780. `CC[C@H](C)[C@H]1O[C@]2(CC[C@@H]1C)C[C@@H]1C[C@@H](C/C=C(\C)[C@H](NC(=O)c3ccco3)[C@@H](C)/C=C/C=C3\CO[C@@H]4[C@H](O)[C@](C)(O)C=C(C(=O)O1)[C@]34O)O2`: the 50% growth inhibitory concentration (GI50) in series [1] came out at 4.7 µM. For the same molecule, the selectivity ratio in series [2] turned out to be 7. Regarding `CCC(=O)N[C@H]1/C(C)=C/C[C@@H]2C[C@@H](C[C@]3(CC[C@H](C)[C@@H]([C@@H](C)CC)O3)O2)OC(=O)C2=C[C@@](C)(O)[C@@H](O)[C@H]3OC/C(=C\C=C\[C@@H]1C)[C@@]23O`, the GI50 in series [1] came to 8.1 µM. In addition, the selectivity ratio in series [2] came to 4.3.

On to `CC[C@H](C)[C@H]1O[C@]2(CC[C@@H]1C)C[C@@H]1C[C@@H](C/C=C(\C)[C@H](NC(=O)C(C)C)[C@@H](C)/C=C/C=C3\CO[C@@H]4[C@H](O)C(C)=C[C@@H](C(=O)O1)[C@]34O)O2`, for which, in series [1], the GI50 worked out at 10.2 µM. Further, the selectivity ratio in series [2] was 3.3. On to `CC[C@H](C)[C@H]1O[C@]2(CC[C@@H]1C)C[C@@H]1C[C@@H](C/C=C(\C)[C@H](NC(=O)CCl)[C@@H](C)/C=C/C=C3\CO[C@@H]4[C@H](O)C(C)=C[C@@H](C(=O)O1)[C@]34O)O2`, for which the 50% growth inhibitory concentration (GI50) in series [1] came out at 0.063 µM. Further, the selectivity ratio in series [2] worked out at 47.6. Take `CC[C@H](C)[C@H]1O[C@]2(CC[C@@H]1C)C[C@@H]1C[C@@H](C/C=C(\C)[C@H](NC(=O)c3ccc(OC)c(O)c3)[C@@H](C)/C=C/C=C3\CO[C@@H]4[C@H](O)[C@](C)(O)C=C(C(=O)O1)[C@]34O)O2`: in series [1], the GI50 worked out at 4.1 µM. The selectivity ratio in series [2] was determined as 8. With `CC[n+]1c(-c2ccccc2)c2cc(N)ccc2c2ccc(N)cc21` [HOMIDIUM BROMIDE], in series [1], the 50% growth inhibitory concentration (GI50) is 0.086 µM. The selectivity ratio in series [2] stood at 67.4.

As for IVERMECTIN, the 50% growth inhibitory concentration (GI50) in series [1] stood at 14.6 µM.

Turning to `CC[C@H](C)[C@H]1O[C@]2(CC[C@@H]1C)C[C@@H]1C[C@@H](C/C=C(\C)[C@H](NC(=O)c3ccccc3)[C@@H](C)/C=C/C=C3\CO[C@@H]4[C@H](O)[C@](C)(O)C=C(C(=O)O1)[C@]34O)O2`, the 50% growth inhibitory concentration (GI50) in series [1] is 4.3 µM. The selectivity ratio in series [2] was determined as 7. Take `CCC(=O)N[C@H]1/C(C)=C/C[C@@H]2C[C@@H](C[C@]3(CC[C@H](C)[C@@H]([C@@H](C)CC)O3)O2)OC(=O)[C@@H]2C=C(C)[C@@H](O)[C@H]3OC/C(=C\C=C\[C@@H]1C)[C@]32O`: in series [1], the GI50 is 7.4 µM. Also, in series [2], the selectivity ratio came out at 4.3. `CC[C@H](C)[C@H]1O[C@]2(CC[C@@H]1C)C[C@@H]1C[C@@H](C/C=C(\C)[C@H](NC(=O)C(C)C)[C@@H](C)/C=C/C=C3\CO[C@@H]4[C@H](O)[C@](C)(O)C=C(C(=O)O1)[C@]34O)O2`: the GI50 in series [1] is 6.6 µM. For the same molecule, the selectivity ratio in series [2] worked out at 5.1. On to `CCCCCCCCCC(=O)N[C@H]1/C(C)=C/C[C@@H]2C[C@@H](C[C@]3(CC[C@H](C)[C@@H]([C@@H](C)CC)O3)O2)OC(=O)C2=C[C@@](C)(O)[C@@H](O)[C@H]3OC/C(=C\C=C\[C@@H]1C)[C@@]23O`, for which, in series [1], the concentration for 50% growth inhibition (GI50) worked out at 4.1 µM. Moreover, in series [2], the selectivity ratio worked out at 7.8. Consider `CC[C@H](C)[C@H]1O[C@]2(CC[C@@H]1C)C[C@@H]1C[C@@H](C/C=C(\C)[C@H](NC(=O)c3ccc(OC)c(OC)c3)[C@@H](C)/C=C/C=C3\CO[C@@H]4[C@H](O)C(C)=C[C@@H](C(=O)O1)[C@]34O)O2`, for which the 50% growth inhibitory concentration (GI50) in series [1] stood at 5.8 µM. Moreover, in series [2], the selectivity ratio is 5.6. For `CC[C@H](C)[C@H]1O[C@]2(CC[C@@H]1C)C[C@@H]1C[C@@H](C/C=C(\C)[C@H](NC(=O)C34CC5CC(CC(C5)C3)C4)[C@@H](C)/C=C/C=C3\CO[C@@H]4[C@H](O)C(C)=C[C@@H](C(=O)O1)[C@]34O)O2` the same measures were 19.1 µM and 1.6. Consider `CC[C@H](C)[C@H]1O[C@]2(CC[C@@H]1C)C[C@@H]1C[C@@H](C/C=C(\C)[C@H](NC(=O)c3ccc(OC)c(O)c3)[C@@H](C)/C=C/C=C3\CO[C@@H]4[C@H](O)C(C)=C[C@@H](C(=O)O1)[C@]34O)O2`, for which the 50% growth inhibitory concentration (GI50) in series [1] was found to be 3.9 µM. Moreover, the selectivity ratio in series [2] came to 8.2. On to `CC[C@H](C)[C@H]1O[C@]2(CC[C@@H]1C)C[C@@H]1C[C@@H](C/C=C(\C)[C@H](NC(=O)C34CC5CC(CC(C5)C3)C4)[C@@H](C)/C=C/C=C3\CO[C@@H]4[C@H](O)[C@](C)(O)C=C(C(=O)O1)[C@]34O)O2`, for which, in series [1], the GI50 amounted to 3 µM. The selectivity ratio in series [2] was 10.3. As to `CC[C@H](C)[C@H]1O[C@]2(CC[C@@H]1C)C[C@@H]1C[C@@H](C/C=C(\C)[C@H](NC(=O)CCl)[C@@H](C)/C=C/C=C3\CO[C@@H]4[C@H](O)[C@](C)(O)C=C(C(=O)O1)[C@]34O)O2`, in series [1], the GI50 is 0.064 µM. For the same molecule, the selectivity ratio in series [2] was determined as 67.2.

As for `CCCCCCCCCC(=O)N[C@H]1/C(C)=C/C[C@@H]2C[C@@H](C[C@]3(CC[C@H](C)[C@@H]([C@@H](C)CC)O3)O2)OC(=O)[C@@H]2C=C(C)[C@@H](O)[C@H]3OC/C(=C\C=C\[C@@H]1C)[C@]32O`, the GI50 in series [1] came out at 9.3 µM. The selectivity ratio in series [2] was 3.2. In the case of `CC[C@H](C)[C@H]1O[C@]2(CC[C@@H]1C)C[C@@H]1C[C@@H](C/C=C(\C)[C@H](NC(=O)c3ccccc3)[C@@H](C)/C=C/C=C3\CO[C@@H]4[C@H](O)C(C)=C[C@@H](C(=O)O1)[C@]34O)O2`, the GI50 in series [1] amounted to 8.6 µM. In addition, the selectivity ratio in series [2] worked out at 3.6.
